Assay [1] is described as follows: hit retest on RPL19A-GFP reporter strain – cell-based, S. cerevisiae, flow cytometry, cherry picks, mother/daughter gates, confirmation (AID 2270;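 active means GFP response below 50% of the DMSO control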). To be noted: 3 h, at 10 µM, stronger effect = lower value, 100 = same GFP as DMSO wells. A general note: A flow cytometer gives signals particle by particle.
Assay [2] in a line: yeast TOR pathway reporter LAP4-GFP change – cell-based, cherry picks, flow cytometry, mother/daughter gates, confirmation (AID 2271;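 active means GFP response above 150% of the DMSO control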;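 further: ratio of sample to DMSO plate mean so 100% equals DMSO level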). To be noted: S. cerevisiae LAP4-GFP strain, 3 h, at 10 µM, stronger effect = higher value, 100 means same as DMSO control. In outline:
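Material: Alexa 633-stained baker's yeast GFP-fusion strain; Compound dosing: single test-compound dose, 10 µM final; Incubation: 30 °C, 3 h compound incubation, rotating; Detection: HT flow cytometry, GFP fluorescence channel; Control set: positive rapamycin (400 ng/mL), negative DMSO.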

Assay [3] in a line: TOR pathway reporter MEP2-GFP, retest of hits – S. cerevisiae, flow cytometry GFP, cherry picks, confirmation (AID 2272;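 active means GFP response above 150% of the DMSO control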;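 further: ratio of well signal to plate DMSO mean so 100% equals DMSO level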). Particulars: S. cerevisiae MEP2-GFP strain, 3 h, at 10 µM, stronger effect = higher value.
Assay [4] in a line: yeast AGP1-GFP fluorescence change, single-dose – cell-based, flow cytometry, S. cerevisiae, cherry picks, confirmation (AID 2273).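 Further: median GFP channel fluorescence over the whole cell population gate.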 Particulars: S. cerevisiae AGP1-GFP strain, 3 h, at 10 µM.
Assay [5] can be described thus: TOR pathway CIT2 reporter hit retest – S. cerevisiae, GFP fusion, cherry picks, mother/daughter gates, confirmation (AID 2274). Particulars: S. cerevisiae CIT2-GFP strain, flow cytometry, 3 h, at 10 µM, stronger effect = higher value.
The mark [6] stands for this setting: measured here: daughter cell gate.
Setting [7] is: measured here: mother cell gate.
The mark [8] stands for this setting: measured here: daughter cell gate response.
Setting [9] is: measured here: mother cell gate response.

The source made the active and inactive calls.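 How the source made its calls, unless noted: active means GFP response above 150% of the DMSO level; inconclusive means fewer than 70 events counted for a yeast strain; inactive means the rest.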

As to `CCOC(=O)c1cnn(-c2cc(C)nc3c(-c4ccccc4)cnn23)c1N`, the GFP response vs DMSO in assay [1] was 96.7% (inactive); in assay [1] (setting [6]), 98.1%; in assay [1] (setting [7]), 95.4%; in assay [3] it was 103% (inactive). The GFP response relative to DMSO in assay [2] was 92.9% (inactive); in assay [2] (setting [8]), 92.9%; in assay [2] (setting [9]), 94.4%. Moreover, the GFP response, % of DMSO in assay [4] was 89.3% (inactive); in assay [5] it was 98.6% (inactive); in assay [5] (setting [6]), 97.6%; in assay [5] (setting [7]) it was 98.2%.

Turning to `COc1cccc2cc(C(=O)N3CCN(C/C=C/c4ccccc4)CC3)c(=O)oc12`, the GFP response vs DMSO is 98.6% (inactive) in assay [1], 99.6% in assay [1] (setting [6]), 98% in assay [1] (setting [7]) and 103% (inactive) in assay [3]. The results for the GFP response relative to DMSO in assay [2], in assay [2] (setting [8]) and in assay [2] (setting [9]) were 97% (inactive), 95.9% and 98.4%, respectively. In addition, the GFP response, % of DMSO in assay [4] is 96.7% (inactive); in assay [5], 95.9% (inactive); in assay [5] (setting [6]) it was 93.8%; in assay [5] (setting [7]), 96.8%.

In the case of `O=C(COc1c(Br)cc(Br)c2cccnc12)N1CCc2ccccc2C1`, the GFP response vs DMSO in assay [1] is 98.2% (inactive); in assay [1] (setting [6]), 97.8%; in assay [1] (setting [7]), 97.2%; in assay [3], 112% (inactive). In addition, the GFP response relative to DMSO was 140% (inactive) in assay [2], 124% in assay [2] (setting [8]) and 144% in assay [2] (setting [9]). Also, the GFP response, % of DMSO in assay [4] was 93.2% (inactive); in assay [5], 101% (inactive); in assay [5] (setting [6]), 102%; in assay [5] (setting [7]) it was 95.6%.

Consider `Cc1nc2ccccc2n2c(O)c(CC(=O)O)cc12`, for which the GFP response vs DMSO in assay [1] was 98.7% (inactive); in assay [1] (setting [6]) it was 98.5%; in assay [1] (setting [7]) it was 99.3%; in assay [3] it was 102% (inactive). Further, the values for the GFP response relative to DMSO in assay [2], in assay [2] (setting [8]) and in assay [2] (setting [9]) were 103% (inactive), 96.5% and 99.5%, respectively. Also, the GFP response, % of DMSO in assay [4] was 98.9% (inactive); in assay [5] it was 92.1% (inactive); in assay [5] (setting [6]) it was 96.4%; in assay [5] (setting [7]) it was 85.1%.

Turning to `Cc1ccc(-c2ccc(/C=N/NC(N)=S)o2)cc1`, the GFP response vs DMSO in assay [1] was 98.6% (inactive); in assay [1] (setting [6]) it was 95%; in assay [1] (setting [7]), 98.7%; in assay [3], 102% (inactive). Also, the figures for the GFP response relative to DMSO in assay [2], in assay [2] (setting [8]) and in assay [2] (setting [9]) were 112% (inactive), 113% and 115%, respectively. The GFP response, % of DMSO in assay [4] was 91.9% (inactive); in assay [5], 97.8% (inactive); in assay [5] (setting [6]), 94.8%; in assay [5] (setting [7]), 96.6%.

As to `Cc1ccccc1CN1CCSc2sccc2C1=O`, the GFP response vs DMSO in assay [1] was 95.9% (inactive); in assay [1] (setting [6]) it was 94.2%; in assay [1] (setting [7]), 97.3%; in assay [3], 95.7% (inactive). Further, the GFP response relative to DMSO was 106% (inactive) in assay [2], 105% in assay [2] (setting [8]) and 113% in assay [2] (setting [9]). The GFP response, % of DMSO in assay [4] is 97.2% (inactive); in assay [5] it was 97.8% (inactive); in assay [5] (setting [6]), 94.8%; in assay [5] (setting [7]), 98.7%.

With `CCCn1c(=O)c(C(=O)Nc2ccccc2)c(O)c2ccccc21`, the GFP response vs DMSO was 96.7% (inactive) in assay [1], 96.4% in assay [1] (setting [6]), 95.6% in assay [1] (setting [7]) and 99.3% (inactive) in assay [3]. Besides, the GFP response relative to DMSO is 100% (inactive) in assay [2], 97.5% in assay [2] (setting [8]) and 98.4% in assay [2] (setting [9]). For the same compound, the GFP response, % of DMSO in assay [4] is 96.6% (inactive); in assay [5] it was 98.6% (inactive); in assay [5] (setting [6]), 95.8%; in assay [5] (setting [7]) it was 97.1%.

Turning to `O=C1c2ccsc2SCCN1Cc1ccccc1Cl`, the GFP response vs DMSO in assay [1] was 94.2% (inactive); in assay [1] (setting [6]) it was 92%; in assay [1] (setting [7]), 95.7%; in assay [3] it was 90.5% (inactive). The GFP response relative to DMSO was 111% (inactive) in assay [2], 102% in assay [2] (setting [8]) and 114% in assay [2] (setting [9]). Further, the GFP response, % of DMSO in assay [4] is 97.5% (inactive); in assay [5], 93% (inactive); in assay [5] (setting [6]), 93.8%; in assay [5] (setting [7]) it was 90.7%.

For the compound `N=C1/C(=C\c2ccc(Br)o2)C(=O)N=C2SC(CC(=O)N3CCCCC3)=NN12`, the GFP response vs DMSO in assay [1] is 97.4% (inactive); in assay [1] (setting [6]), 96.8%; in assay [1] (setting [7]) it was 95.5%; in assay [3], 103% (inactive). Besides, the GFP response relative to DMSO in assay [2] is 104% (inactive); in assay [2] (setting [8]), 103%; in assay [2] (setting [9]) it was 102%. The GFP response, % of DMSO in assay [4] is 104% (inactive); in assay [5] it was 107% (inactive); in assay [5] (setting [6]), 108%; in assay [5] (setting [7]) it was 108%.

Consider `O=C1c2cccc3cccc(c23)C(=O)N1c1nccs1`, for which the GFP response vs DMSO is 103% (inactive) in assay [1], 102% in assay [1] (setting [6]), 104% in assay [1] (setting [7]) and 133% (inactive) in assay [3]. Moreover, the results for the GFP response relative to DMSO in assay [2], in assay [2] (setting [8]) and in assay [2] (setting [9]) were 116% (inactive), 117% and 112%, respectively. In addition, the GFP response, % of DMSO in assay [4] was 106% (inactive); in assay [5] it was 130% (inactive); in assay [5] (setting [6]), 132%; in assay [5] (setting [7]) it was 131%.

For the compound `CCCc1[nH]nc2c1C(c1cc(OC)cc(OC)c1)C(C#N)=C(N)O2` (configuration not stated), the GFP response vs DMSO in assay [1] was 101% (inactive); in assay [1] (setting [6]), 99.8%; in assay [1] (setting [7]), 101%; in assay [3], 102% (inactive). The GFP response relative to DMSO was 103% (inactive) in assay [2], 100% in assay [2] (setting [8]) and 106% in assay [2] (setting [9]). For the same compound, the GFP response, % of DMSO was 100% (inactive) in assay [4], 95.2% (inactive) in assay [5], 93.2% in assay [5] (setting [6]) and 95.5% in assay [5] (setting [7]).

For the compound `CCN(CC)c1ccc2cc(-c3nc4ccccc4[nH]3)c(=O)oc2c1`, the GFP response vs DMSO in assay [1] is 108% (inactive); in assay [1] (setting [6]), 106%; in assay [1] (setting [7]), 111%; in assay [3], 185% (active). The GFP response relative to DMSO was 107% (inactive) in assay [2], 99.3% in assay [2] (setting [8]) and 113% in assay [2] (setting [9]). For the same compound, the GFP response, % of DMSO in assay [4] is 108% (inactive); in assay [5], 135% (inactive); in assay [5] (setting [6]) it was 132%; in assay [5] (setting [7]) it was 136%.

Regarding `COc1ccccc1C1CCN(Cc2c(C)[nH]c3ccccc23)CC1`, the GFP response vs DMSO is 103% (inactive) in assay [1], 102% in assay [1] (setting [6]), 104% in assay [1] (setting [7]) and 99% (inactive) in assay [3]. Moreover, the figures for the GFP response relative to DMSO in assay [2], in assay [2] (setting [8]) and in assay [2] (setting [9]) were 97% (inactive), 95.9% and 96.2%, respectively. Besides, the GFP response, % of DMSO in assay [4] is 102% (inactive); in assay [5] it was 98.8% (inactive); in assay [5] (setting [6]) it was 97.4%; in assay [5] (setting [7]) it was 98.1%.

As for `COc1ccc(-c2cc(C(F)(F)F)nc(S(C)(=O)=O)n2)cc1`, the GFP response vs DMSO in assay [1] is 102% (inactive); in assay [1] (setting [6]) it was 104%; in assay [1] (setting [7]), 96.1%; in assay [3], 130% (inactive). Moreover, the GFP response relative to DMSO in assay [2] is 136% (inactive); in assay [2] (setting [8]), 134%; in assay [2] (setting [9]), 133%. Also, the GFP response, % of DMSO was 116% (inactive) in assay [4], 95.2% (inactive) in assay [5], 98.1% in assay [5] (setting [6]) and 86.9% in assay [5] (setting [7]).

On to `COc1ccc(-c2nnc(NC(=O)c3ccc([N+](=O)[O-])o3)o2)c(OC)c1`, for which the GFP response vs DMSO in assay [1] is 101% (inactive); in assay [1] (setting [6]) it was 100%; in assay [1] (setting [7]), 101%; in assay [3] it was 100% (inactive). The GFP response relative to DMSO in assay [2] was 95.4% (inactive); in assay [2] (setting [8]) it was 92.8%; in assay [2] (setting [9]) it was 96.1%. The GFP response, % of DMSO in assay [4] was 98% (inactive); in assay [5], 105% (inactive); in assay [5] (setting [6]) it was 105%; in assay [5] (setting [7]) it was 103%.

For `Cc1c(O)nc(SC2CC(=O)N(c3ccccc3)C2=O)[nH]c1=O` (configuration not stated), the GFP response vs DMSO in assay [1] was 96.4% (inactive); in assay [1] (setting [6]), 96.5%; in assay [1] (setting [7]) it was 96.7%; in assay [3], 99.5% (inactive). Moreover, the GFP response relative to DMSO in assay [2] was 109% (inactive); in assay [2] (setting [8]) it was 101%; in assay [2] (setting [9]) it was 107%. The GFP response, % of DMSO in assay [4] is 97.1% (inactive); in assay [5] it was 96.4% (inactive); in assay [5] (setting [6]) it was 98.3%; in assay [5] (setting [7]) it was 96.8%.

For the compound `COc1ccc(-c2nc3cccc(C)n3c2NCc2ccco2)cc1OC`, the GFP response vs DMSO was 101% (inactive) in assay [1], 99.5% in assay [1] (setting [6]), 100% in assay [1] (setting [7]) and 97.2% (inactive) in assay [3]. The GFP response relative to DMSO in assay [2] was 100% (inactive); in assay [2] (setting [8]), 101%; in assay [2] (setting [9]), 101%. In addition, the GFP response, % of DMSO in assay [4] was 99.5% (inactive); in assay [5], 97.2% (inactive); in assay [5] (setting [6]), 99.3%; in assay [5] (setting [7]), 97.1%.

These data come from PubChem BioAssay.
